Results taken from paper PMC13334471 (Journal of molecular and cellular cardiology, 2026).

Assays:
[1] = biological target: tropomyosin (rabbit cardiac α-tropomyosin) (Oryctolagus cuniculus, UniProt P58772); test: LSPR binding of cTnT-C14 peptides to immobilized tropomyosin; conditions: peptide 2 μM, mutants vs WT
Outline: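 Rabbit cardiac α-Tm immobilized on a carboxyl-gold LSPR chip from 50 μg/mL in 10 mM Na acetate pH 4.0. Blocked with 1 M ethanolamine, then 1 mM 6-mercapto-1-hexanol in 30% EtOH. Peptides flowed at 20 μL/min for 4 min in 0.1 M KCl, 3 mM MgCl2, 10 mM imidazole-HCl pH 7.0; buffer dissociation to baseline or plateau. Plateau Δpm taken; 1:1 fit; KD = koff/kon.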

F-actin = F-actin (Oryctolagus cuniculus, UniProt P68135); test: LSPR direct binding of cTnT-C14 peptides to immobilized F-actin; design: species or system rabbit; conditions: mutants vs WT
Outline: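 Rabbit back-muscle F-actin immobilized on a carboxyl-gold LSPR chip with no Tm, run as for the Tm binding assay. Chip blocked with ethanolamine and 6-mercapto-1-hexanol. Peptides flowed at 20 μL/min in 0.1 M KCl, 3 mM MgCl2, 10 mM imidazole-HCl pH 7.0, then buffer dissociation. Plateau Δpm taken; rate constants from 1:1 fit; KD = koff/kon.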

## INVLRNRINDNQKV [E16]
[1]
  Tm binding / binding signal (in words): non-Tm-binding
F-actin
  F-actin binding / binding signal (in words): non-actin-binding
